Measurements from article PMC10076185 (Experimental eye research, 2023).
Each block holds one compound with its values, some of them ahead of it.

Key:
Assay in all cases: SPR, protein immobilised by amine coupling, OneStep injection
Assay type in all cases: binding
Human IRBP = Human IRBP (Homo sapiens, UniProt P10745)
GSTP1 = GSTP1 (Homo sapiens, UniProt P09211)
Outline: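 Human GSTP1 was expressed in E. coli and purified in-house, then amine-coupled to a carboxyl chip with an unmodified reference surface. Test compound in 100% DMSO was diluted to 1–100 µM in running buffer (10 mM PBS, 0.1% polyvinylpyrrolidone, 5% DMSO, pH 7.4) and injected as a Taylor-dispersion gradient, three times per concentration, at 25 °C. Sensorgrams were double-referenced with buffer blanks, and equilibrium binding constants were fitted.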

Apo-M = Apo-M (Homo sapiens, UniProt O95445)
Outline: (§1)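 Recombinant human proteins from commercial sources were amine-coupled to a carboxyl sensor chip beside an unmodified reference surface. Test compound in 100% DMSO was diluted to 1–100 µM in running buffer (10 mM PBS, 0.1% polyvinylpyrrolidone, 5% DMSO, pH 7.4) and given as a Taylor-dispersion gradient, three injections each, at 25 °C and 10 Hz. Sensorgrams were zeroed and double-referenced against buffer blanks, and equilibrium constants were fitted.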

Apo-E = Apo-E (Homo sapiens, UniProt P02649)
Outline: as §1

Apo-D = Apo-D (Homo sapiens, UniProt P05090)
Outline: as §1

Apo-AII = Apo-AII (Homo sapiens, UniProt P02652)
Outline: as §1

Apo-AI = Apo-AI (Homo sapiens, UniProt P02647)
Apo-AI, sequence (P02647 25-267): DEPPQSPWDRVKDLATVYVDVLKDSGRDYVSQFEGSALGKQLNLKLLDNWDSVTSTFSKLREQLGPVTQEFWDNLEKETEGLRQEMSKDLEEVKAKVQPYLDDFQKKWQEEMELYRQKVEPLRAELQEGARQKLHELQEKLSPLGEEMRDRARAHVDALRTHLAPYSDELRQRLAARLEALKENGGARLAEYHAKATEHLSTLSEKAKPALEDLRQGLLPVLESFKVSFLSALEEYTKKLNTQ

Human IRBP, sequence (P10745 18-1247): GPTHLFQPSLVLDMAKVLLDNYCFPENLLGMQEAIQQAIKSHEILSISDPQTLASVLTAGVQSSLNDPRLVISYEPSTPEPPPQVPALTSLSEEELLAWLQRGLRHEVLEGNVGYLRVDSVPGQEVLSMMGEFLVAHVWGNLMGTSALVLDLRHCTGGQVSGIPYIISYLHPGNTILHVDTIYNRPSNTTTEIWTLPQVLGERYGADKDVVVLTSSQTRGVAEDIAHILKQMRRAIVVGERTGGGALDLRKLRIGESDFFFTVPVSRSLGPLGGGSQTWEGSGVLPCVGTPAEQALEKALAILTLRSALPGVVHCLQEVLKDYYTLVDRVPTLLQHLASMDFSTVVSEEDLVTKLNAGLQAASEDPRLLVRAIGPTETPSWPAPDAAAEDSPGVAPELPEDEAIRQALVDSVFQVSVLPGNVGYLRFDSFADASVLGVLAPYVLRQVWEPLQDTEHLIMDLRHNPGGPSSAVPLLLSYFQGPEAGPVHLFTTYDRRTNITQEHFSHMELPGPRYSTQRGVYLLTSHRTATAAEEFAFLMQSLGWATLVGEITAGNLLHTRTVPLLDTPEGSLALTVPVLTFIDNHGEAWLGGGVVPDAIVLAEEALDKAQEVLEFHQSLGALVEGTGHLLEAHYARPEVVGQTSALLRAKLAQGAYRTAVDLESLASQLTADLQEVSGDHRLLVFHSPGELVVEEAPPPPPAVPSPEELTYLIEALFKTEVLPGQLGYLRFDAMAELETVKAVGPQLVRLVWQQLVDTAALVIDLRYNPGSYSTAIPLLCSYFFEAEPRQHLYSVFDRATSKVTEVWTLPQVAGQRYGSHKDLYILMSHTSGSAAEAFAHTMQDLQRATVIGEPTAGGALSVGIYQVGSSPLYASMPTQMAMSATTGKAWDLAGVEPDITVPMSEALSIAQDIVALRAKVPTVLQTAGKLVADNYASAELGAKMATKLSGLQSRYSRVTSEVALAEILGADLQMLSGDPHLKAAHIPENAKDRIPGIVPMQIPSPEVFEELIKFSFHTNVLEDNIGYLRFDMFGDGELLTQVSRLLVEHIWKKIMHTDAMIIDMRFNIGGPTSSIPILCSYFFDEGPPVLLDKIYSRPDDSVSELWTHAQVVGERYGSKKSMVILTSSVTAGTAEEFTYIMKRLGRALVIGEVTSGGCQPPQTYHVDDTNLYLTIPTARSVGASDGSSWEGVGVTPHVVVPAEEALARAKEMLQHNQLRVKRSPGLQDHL
GSTP1, sequence (P09211 2-210): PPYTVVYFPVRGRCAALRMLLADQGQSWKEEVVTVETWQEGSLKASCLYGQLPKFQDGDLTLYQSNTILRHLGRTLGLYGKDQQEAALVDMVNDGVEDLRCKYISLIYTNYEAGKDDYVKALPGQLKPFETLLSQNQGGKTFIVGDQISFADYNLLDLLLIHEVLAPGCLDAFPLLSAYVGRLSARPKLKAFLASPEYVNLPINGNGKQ
Apo-D, sequence (P05090 21-189): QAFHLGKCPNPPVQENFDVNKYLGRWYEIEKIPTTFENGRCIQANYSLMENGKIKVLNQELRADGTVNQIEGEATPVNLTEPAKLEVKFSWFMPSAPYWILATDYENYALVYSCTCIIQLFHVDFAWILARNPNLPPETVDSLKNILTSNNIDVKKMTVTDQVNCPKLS
Apo-E, sequence (P02649 19-317): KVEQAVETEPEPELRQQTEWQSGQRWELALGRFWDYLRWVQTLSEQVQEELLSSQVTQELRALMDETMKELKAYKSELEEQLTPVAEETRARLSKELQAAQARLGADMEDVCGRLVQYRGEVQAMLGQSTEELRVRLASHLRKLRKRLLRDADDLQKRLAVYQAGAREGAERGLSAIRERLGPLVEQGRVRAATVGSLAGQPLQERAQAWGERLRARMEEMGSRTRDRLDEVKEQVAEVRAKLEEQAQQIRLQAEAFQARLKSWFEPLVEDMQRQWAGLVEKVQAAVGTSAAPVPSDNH
Apo-AII, sequence (P02652 24-100): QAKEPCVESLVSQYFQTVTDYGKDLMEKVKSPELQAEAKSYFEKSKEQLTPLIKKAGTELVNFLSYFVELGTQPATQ
Apo-M, sequence (O95445 whole entry): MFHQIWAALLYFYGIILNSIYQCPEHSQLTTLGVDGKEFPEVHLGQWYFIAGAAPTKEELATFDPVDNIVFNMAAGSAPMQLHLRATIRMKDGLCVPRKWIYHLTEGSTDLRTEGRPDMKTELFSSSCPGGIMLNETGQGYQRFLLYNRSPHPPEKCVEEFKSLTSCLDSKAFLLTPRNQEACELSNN

Compound: CC1=C(/C=C/C(C)=C/C=C/C(C)=C/C=C/C=C(C)/C=C/C=C(C)/C=C/C2=C(C)C(=O)[C@@H](O)CC2(C)C)C(C)(C)C[C@H](O)C1=O [Astaxanthin]
- Kd (Human IRBP): 1640 ± 60 nM
- Kd (GSTP1): 150 ± 20 nM

Compound: CC1=C[C@H](O)CC(C)(C)[C@H]1/C=C/C(C)=C/C=C/C(C)=C/C=C/C=C(C)/C=C/C=C(C)/C=C/C1=C(C)C[C@@H](O)CC1(C)C [Lutein]
- Kd (Apo-M): 35000 ± 1000 nM
- Kd (Human IRBP): 1060 ± 200 nM
- Kd (Apo-E): 21000 ± 1000 nM
- Kd (Apo-D): 84000 ± 1000 nM
- Kd (Apo-AII): 6100 ± 300 nM
- Kd (Apo-AI): 12100 nM

Compound: CC1=C(/C=C/C(C)=C/C=C/C(C)=C/C=C/C=C(C)/C=C/C=C(C)/C=C/C2=C(C)CCCC2(C)C)C(C)(C)CCC1 [β-Carotene]
- Kd (Apo-M): 50 nM
- Kd (Human IRBP): 920 ± 100 nM
- Kd (Apo-E): 400 ± 60 nM
- Kd (Apo-D): 10 nM
- Kd (Apo-AI): 330 ± 30 nM

The next lines start with the values.

- Kd (Apo-M): 81000 ± 9000 nM
- Kd (Human IRBP): 1640 ± 500 nM
- Kd (Apo-E): 9250 nM
- Kd (Apo-D): 68200 nM
- Kd (Apo-AII): 1840 ± 90 nM
- Kd (Apo-AI): 5620 nM
- Kd (GSTP1): 53 ± 10 nM
Compound: CC1=C(/C=C/C(C)=C/C=C/C(C)=C/C=C/C=C(C)/C=C/C=C(C)/C=C/C2=C(C)C[C@@H](O)CC2(C)C)C(C)(C)C[C@H](O)C1 [Zeaxanthin]

- Kd (Apo-M): 35400 ± 800 nM
- Kd (Human IRBP): 1850 ± 300 nM
- Kd (Apo-E): 6220 nM
- Kd (Apo-D): 45600 nM
- Kd (Apo-AII): 1600 ± 700 nM
- Kd (Apo-AI): 7900 ± 200 nM
- Kd (GSTP1): 55 ± 30 nM
Compound: CC1=C(/C=C/C(C)=C/C=C/C(C)=C/C=C/C=C(C)/C=C/C=C(C)/C=C/C2=C(C)C[C@H](O)CC2(C)C)C(C)(C)C[C@H](O)C1 [meso-Zeaxanthin]
